Measurements taken from ChEMBL document CHEMBL4024748, “Development of Potent Type I Protein Arginine Methyltransferase (PRMT) Inhibitors of Leukemia Cell Proliferation” (J Med Chem, 2017).
The source made the active and inactive calls. The calls are words filed in the database; no cut-off is given here.

Columns and labels:
[1] = target: Protein arginine N-methyltransferase 1 (Rattus norvegicus) (UniProt Q63009); assay: Binding affinity to rat His-tagged PRMT1 (11 to 353 residues) expressed in Escherichia coli BL21(DE3) at 200 uM by STD-NMR spectroscopic method
Protein arginine N-methyltransferase 1 (Rattus norvegicus), sequence (Q63009 whole entry, looked up, the tested form may be a part): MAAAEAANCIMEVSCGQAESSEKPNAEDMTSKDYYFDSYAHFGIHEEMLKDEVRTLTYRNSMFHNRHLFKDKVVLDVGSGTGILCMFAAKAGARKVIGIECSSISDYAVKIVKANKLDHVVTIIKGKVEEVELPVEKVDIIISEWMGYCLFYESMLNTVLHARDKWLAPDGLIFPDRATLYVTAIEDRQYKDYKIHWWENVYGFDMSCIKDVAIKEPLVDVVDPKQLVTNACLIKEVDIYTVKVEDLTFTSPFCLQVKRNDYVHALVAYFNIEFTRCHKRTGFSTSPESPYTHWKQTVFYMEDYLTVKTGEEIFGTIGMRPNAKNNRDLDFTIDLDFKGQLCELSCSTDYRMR
How it was run: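 Rat PRMT1 (11–353), N-His6, expressed in E. coli BL21(DE3) with 0.4 mM IPTG at 16°C. Purified by Ni affinity and Superdex200. NMR used 5 µM PRMT1 in phosphate buffer pH 7.4 (20 mM NaH2PO4, 20 mM Na2HPO4, 100 mM NaCl) in D2O. Ligand at 200 µM in 5% DMSO-d6. CPMG run with 5, 2 and 1 µM PRMT1, plus STD.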

[2] = target: Protein arginine N-methyltransferase 3 (Homo sapiens, UniProt O60678); assay: Inhibition of PRMT3 (unknown origin) incubated for 15 mins followed by substrate addition measured after 60 mins by AlphaLisa method
Protein arginine N-methyltransferase 3, sequence (O60678 whole entry): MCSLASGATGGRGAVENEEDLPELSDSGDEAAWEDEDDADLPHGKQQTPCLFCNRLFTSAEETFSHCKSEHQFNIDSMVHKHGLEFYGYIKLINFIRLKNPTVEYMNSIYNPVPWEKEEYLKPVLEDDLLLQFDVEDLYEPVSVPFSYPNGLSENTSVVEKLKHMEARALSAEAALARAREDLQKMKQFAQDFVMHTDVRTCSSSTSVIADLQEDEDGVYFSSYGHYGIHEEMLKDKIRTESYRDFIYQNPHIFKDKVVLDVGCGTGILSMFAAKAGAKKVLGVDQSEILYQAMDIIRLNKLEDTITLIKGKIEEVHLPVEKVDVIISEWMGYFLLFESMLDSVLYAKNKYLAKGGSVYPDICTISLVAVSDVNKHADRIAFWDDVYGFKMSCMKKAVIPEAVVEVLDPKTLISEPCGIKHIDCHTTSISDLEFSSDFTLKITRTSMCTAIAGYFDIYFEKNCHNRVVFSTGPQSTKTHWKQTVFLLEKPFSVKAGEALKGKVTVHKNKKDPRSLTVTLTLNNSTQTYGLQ
How it was run: (§1)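 AlphaLISA. Enzyme and substrate in 1x assay buffer, compound at 1% DMSO final. Enzyme preincubated with compound 15 min at room temperature, then substrate added. Reaction 60 min at room temperature, then bead mix added and incubated 60 min under subdued light before signal read.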

[3] = target: Protein arginine N-methyltransferase 6 (Homo sapiens, UniProt Q96LA8); assay: Inhibition of PRMT6 (unknown origin) incubated for 15 mins followed by substrate addition measured after 60 mins by AlphaLisa method; how it was run: as §1
Protein arginine N-methyltransferase 6, sequence (Q96LA8 whole entry): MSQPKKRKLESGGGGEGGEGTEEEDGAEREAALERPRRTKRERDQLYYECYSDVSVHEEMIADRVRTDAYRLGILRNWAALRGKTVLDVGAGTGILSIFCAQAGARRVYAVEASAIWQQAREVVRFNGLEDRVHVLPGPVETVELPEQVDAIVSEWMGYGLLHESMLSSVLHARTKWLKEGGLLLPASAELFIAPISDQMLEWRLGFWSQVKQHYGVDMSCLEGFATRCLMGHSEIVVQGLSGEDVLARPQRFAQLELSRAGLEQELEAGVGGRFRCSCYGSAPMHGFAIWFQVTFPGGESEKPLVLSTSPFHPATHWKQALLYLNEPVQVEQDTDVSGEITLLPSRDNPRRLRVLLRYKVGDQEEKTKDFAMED

[4] = target: DNMT3A2/3L complex (Homo sapiens) (UniProt Q9Y6K1+Q9UJW3); assay: Inhibition of DNMT3A/3L (unknown origin) at 50 uM incubated for 15 mins followed by substrate addition measured after 60 mins by radioisotope assay; assay type: protein-complex assay
DNMT3A2/3L complex (Homo sapiens), sequence (Q9UJW3 whole entry, looked up): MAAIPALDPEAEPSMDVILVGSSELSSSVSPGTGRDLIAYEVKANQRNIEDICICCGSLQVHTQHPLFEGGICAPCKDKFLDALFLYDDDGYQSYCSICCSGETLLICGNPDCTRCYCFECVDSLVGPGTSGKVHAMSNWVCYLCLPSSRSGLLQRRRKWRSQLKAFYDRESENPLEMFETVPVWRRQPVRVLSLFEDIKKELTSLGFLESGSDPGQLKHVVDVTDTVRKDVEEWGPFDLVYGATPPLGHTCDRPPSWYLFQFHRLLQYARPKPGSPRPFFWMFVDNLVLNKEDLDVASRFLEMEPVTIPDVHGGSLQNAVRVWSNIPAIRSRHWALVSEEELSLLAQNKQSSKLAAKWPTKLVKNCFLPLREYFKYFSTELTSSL
DNMT3A2/3L complex (Homo sapiens), sequence (Q9Y6K1 whole entry, looked up): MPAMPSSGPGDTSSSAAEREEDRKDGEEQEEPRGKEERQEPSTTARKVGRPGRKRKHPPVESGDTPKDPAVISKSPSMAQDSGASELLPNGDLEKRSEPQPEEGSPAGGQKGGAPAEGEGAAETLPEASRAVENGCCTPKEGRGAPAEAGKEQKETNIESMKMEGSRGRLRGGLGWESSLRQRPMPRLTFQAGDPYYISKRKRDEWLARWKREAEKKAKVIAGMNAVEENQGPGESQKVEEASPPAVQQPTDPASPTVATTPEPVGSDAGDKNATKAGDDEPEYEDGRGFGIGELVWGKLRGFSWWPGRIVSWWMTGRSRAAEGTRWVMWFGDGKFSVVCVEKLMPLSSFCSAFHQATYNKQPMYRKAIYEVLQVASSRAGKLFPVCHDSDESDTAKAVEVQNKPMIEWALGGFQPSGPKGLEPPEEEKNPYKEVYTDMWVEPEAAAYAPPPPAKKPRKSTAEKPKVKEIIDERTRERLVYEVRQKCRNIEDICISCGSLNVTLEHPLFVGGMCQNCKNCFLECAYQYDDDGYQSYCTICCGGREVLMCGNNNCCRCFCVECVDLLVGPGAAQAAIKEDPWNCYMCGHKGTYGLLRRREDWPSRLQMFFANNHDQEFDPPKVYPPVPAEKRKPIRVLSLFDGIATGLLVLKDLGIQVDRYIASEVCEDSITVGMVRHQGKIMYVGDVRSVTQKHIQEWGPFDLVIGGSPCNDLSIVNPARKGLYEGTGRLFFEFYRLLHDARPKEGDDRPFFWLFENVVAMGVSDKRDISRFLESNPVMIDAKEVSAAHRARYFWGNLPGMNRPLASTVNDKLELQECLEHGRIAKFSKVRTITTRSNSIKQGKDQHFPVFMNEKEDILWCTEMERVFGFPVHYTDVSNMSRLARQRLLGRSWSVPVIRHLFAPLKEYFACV

[5] = target: Histone-lysine N-methyltransferase EZH2 (Homo sapiens) (UniProt Q15910); assay: Inhibition of EZH2 (unknown origin) at 100 uM incubated for 15 mins followed by substrate addition measured after 60 mins by radioisotope assay
Histone-lysine N-methyltransferase EZH2 (Homo sapiens), sequence (Q15910 whole entry, looked up): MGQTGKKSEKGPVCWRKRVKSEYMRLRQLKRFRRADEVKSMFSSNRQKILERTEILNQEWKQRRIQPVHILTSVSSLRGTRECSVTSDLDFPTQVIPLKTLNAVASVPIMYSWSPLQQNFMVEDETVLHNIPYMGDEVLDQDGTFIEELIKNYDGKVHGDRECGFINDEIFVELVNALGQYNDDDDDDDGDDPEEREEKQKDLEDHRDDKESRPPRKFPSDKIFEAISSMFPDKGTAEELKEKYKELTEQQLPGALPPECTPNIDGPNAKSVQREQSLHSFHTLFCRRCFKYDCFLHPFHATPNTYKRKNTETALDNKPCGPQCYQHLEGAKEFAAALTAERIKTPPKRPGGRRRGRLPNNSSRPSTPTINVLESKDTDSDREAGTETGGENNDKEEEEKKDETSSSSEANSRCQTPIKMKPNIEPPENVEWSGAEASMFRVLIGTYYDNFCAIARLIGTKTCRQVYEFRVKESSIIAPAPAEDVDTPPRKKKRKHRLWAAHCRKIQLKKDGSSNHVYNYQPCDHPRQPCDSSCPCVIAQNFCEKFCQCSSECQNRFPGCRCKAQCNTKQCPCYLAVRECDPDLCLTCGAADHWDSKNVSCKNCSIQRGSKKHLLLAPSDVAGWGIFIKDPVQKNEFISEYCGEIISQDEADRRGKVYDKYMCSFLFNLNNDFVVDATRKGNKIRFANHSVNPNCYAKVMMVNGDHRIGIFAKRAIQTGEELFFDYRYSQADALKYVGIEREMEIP

[6] = target: N-lysine methyltransferase SMYD2 (Homo sapiens) (UniProt Q9NRG4); assay: Inhibition of SMYD2 (unknown origin) at 100 uM incubated for 15 mins followed by substrate addition measured after 240 mins by AlphaLisa method
N-lysine methyltransferase SMYD2 (Homo sapiens), sequence (Q9NRG4 whole entry): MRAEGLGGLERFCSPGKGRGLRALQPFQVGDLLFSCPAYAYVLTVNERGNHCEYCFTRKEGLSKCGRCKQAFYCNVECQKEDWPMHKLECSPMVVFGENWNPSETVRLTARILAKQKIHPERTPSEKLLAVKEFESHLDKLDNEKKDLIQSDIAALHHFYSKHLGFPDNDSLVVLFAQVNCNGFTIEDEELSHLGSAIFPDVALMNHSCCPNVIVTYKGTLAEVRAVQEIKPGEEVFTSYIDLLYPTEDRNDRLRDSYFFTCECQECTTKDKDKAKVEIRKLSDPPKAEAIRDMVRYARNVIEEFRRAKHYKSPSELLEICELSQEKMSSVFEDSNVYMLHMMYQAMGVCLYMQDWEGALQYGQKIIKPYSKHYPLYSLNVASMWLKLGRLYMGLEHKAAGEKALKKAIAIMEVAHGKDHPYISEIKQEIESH
How it was run: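 SMYD2 AlphaLISA at 50 and 100 µM compound, 1% DMSO final. Enzyme preincubated 15 min at RT, then substrate added and reacted 240 min at RT. Bead mix added and incubated 60 min at RT in subdued light before reading.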

[7] = target: Histone-lysine N-methyltransferase SUV39H1 (Homo sapiens) (UniProt O43463); assay: Inhibition of SUV39H1 (unknown origin) at 100 uM incubated for 15 mins followed by substrate addition measured after 60 mins by AlphaLisa method
Histone-lysine N-methyltransferase SUV39H1 (Homo sapiens), sequence (O43463 whole entry): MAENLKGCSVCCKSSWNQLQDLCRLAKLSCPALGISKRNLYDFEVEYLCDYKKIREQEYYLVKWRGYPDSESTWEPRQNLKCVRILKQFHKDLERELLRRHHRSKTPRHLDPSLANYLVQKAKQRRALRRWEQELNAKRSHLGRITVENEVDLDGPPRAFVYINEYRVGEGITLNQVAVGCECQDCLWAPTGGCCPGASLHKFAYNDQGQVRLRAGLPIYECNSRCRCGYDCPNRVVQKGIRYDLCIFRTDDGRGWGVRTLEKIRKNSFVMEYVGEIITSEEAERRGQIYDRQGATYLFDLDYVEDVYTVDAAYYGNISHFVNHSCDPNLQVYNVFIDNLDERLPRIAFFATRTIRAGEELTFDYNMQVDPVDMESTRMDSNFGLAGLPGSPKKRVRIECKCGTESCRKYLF
How it was run: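 SUV39H1 AlphaLISA at 50 and 100 µM compound, 1% DMSO final. Enzyme preincubated 15 min at room temperature, substrate reaction 60 min at RT. Bead mix then added for 60 min at RT in subdued light before signal collection.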

[8] = target: Histone acetyltransferase KAT2A (Homo sapiens) (UniProt Q92830); assay: Inhibition of GCN5 (unknown origin) at 100 uM incubated for 15 mins followed by substrate addition measured after 60 mins by radioisotope assay
Histone acetyltransferase KAT2A (Homo sapiens), sequence (Q92830 2-837 limits assumed): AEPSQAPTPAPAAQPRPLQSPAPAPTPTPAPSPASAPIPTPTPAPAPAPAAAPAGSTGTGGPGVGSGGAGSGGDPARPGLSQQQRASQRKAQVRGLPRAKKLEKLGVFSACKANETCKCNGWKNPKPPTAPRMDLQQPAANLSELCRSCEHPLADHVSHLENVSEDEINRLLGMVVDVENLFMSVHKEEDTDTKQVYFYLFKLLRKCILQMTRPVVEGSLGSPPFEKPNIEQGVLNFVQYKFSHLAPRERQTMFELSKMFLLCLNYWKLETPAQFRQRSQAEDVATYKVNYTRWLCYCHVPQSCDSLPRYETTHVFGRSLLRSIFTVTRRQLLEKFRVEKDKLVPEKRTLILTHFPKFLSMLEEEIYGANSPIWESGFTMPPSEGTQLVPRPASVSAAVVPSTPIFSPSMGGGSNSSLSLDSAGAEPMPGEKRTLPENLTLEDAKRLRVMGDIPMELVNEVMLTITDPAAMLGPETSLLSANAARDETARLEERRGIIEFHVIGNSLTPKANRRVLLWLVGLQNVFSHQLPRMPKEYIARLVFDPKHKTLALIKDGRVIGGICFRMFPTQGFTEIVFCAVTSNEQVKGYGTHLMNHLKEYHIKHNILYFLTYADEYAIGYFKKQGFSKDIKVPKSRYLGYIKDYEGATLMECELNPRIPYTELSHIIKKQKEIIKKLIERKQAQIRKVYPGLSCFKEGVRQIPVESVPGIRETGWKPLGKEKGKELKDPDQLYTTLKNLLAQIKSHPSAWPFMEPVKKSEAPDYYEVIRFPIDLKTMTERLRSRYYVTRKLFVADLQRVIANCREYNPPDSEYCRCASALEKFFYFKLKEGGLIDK

[9] = target: Histone acetyltransferase KAT2A (Homo sapiens) (UniProt Q92830); assay: Inhibition of GCN5 (unknown origin) at 50 uM incubated for 15 mins followed by substrate addition measured after 60 mins by radioisotope assay
KOPN-8 = assay: Cytotoxicity against human KOPN8 cells assessed as decrease in cell viability after 96 hrs by Cell-Titer Glo assay; assay type: functional, cell-based
How it was run: (§2)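 Cells kept at 37°C, 5% CO2, exposed to compound or DMSO control for 96 h. Viability read by CellTiter-Glo luminescence after 2 min shaking to lyse and 10 min at room temperature. Triplicate wells, normalised to control cells. For long-term growth, log-phase seeding densities; cells counted and replated to the starting density with fresh compound on days 4 and 8.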

RS4-11 = assay: Cytotoxicity against human RS4:11 cells assessed as decrease in cell viability after 96 hrs by Cell-Titer Glo assay; assay type: functional, cell-based; how it was run: as §2
REH = assay: Cytotoxicity against human REH cells assessed as decrease in cell viability after 96 hrs by Cell-Titer Glo assay; assay type: functional, cell-based; how it was run: as §2
[10] = Cytotoxicity against human RCTEC cells assessed as decrease in cell viability at 6.25 to 25 uM after 96 hrs by Cell-Titer Glo assay; assay type: cell-based
How it was run: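 Normal HUV-EC-C, MRC-5 and RCTEC cells at 37°C, 5% CO2, given compound or DMSO control for 96 h. Viability by CellTiter-Glo luminescence after 2 min shaking and 10 min at room temperature. Triplicate wells, normalised to control cells.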

MV4-11 [11] = assay: Antiproliferative activity against human MV4-11 cells assessed as decrease in cell viability measured at day 4 by Cell-Titer Glo assay; assay type: functional, cell-based; details: MV4-11, 96 h; how it was run: as §2
MV4-11 [12] = assay: Cell cycle arrest in human MV4-11 cells assessed as accumulation at G1 phase after 72 hrs by propidium iodide staining-based flow cytometry; assay type: functional
How it was run: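 MV4-11 cells in 6-well plates with compound or DMSO control, harvested at 72 h. Fixed overnight in 70% ethanol at 4°C, washed with PBS, stained 30 min at room temperature with propidium iodide/RNase buffer, analysed by flow cytometry. Mean ± SD of three replicates.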

MV4-11 [13] = assay: Downregulation of HOXA9 mRNA levels in human MV4-11 cells by qRT-PCR analysis; assay type: functional, cell-based
How it was run: (§3)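 MV4-11 cells treated with compound. mRNA measured by SYBR Green qRT-PCR with B2M as internal control. Fold change from ΔΔCt. Samples run in triplicate, mean ± SD.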

MV4-11 [14] = assay: Downregulation of HOXA10 mRNA levels in human MV4-11 cells by qRT-PCR analysis; assay type: functional, cell-based; how it was run: as §3

- Activity [1]: Active
- IC50 [2]: 22 nM
- IC50 [3]: 1.2 nM
- inhibition [4]: Active
- inhibition [5]: Active
- inhibition [6]: Active
- inhibition [7]: Active
- inhibition [8]: Active
- inhibition [9]: Active
- IC50 (MV4-11 [11]): 4550 nM
Compound: CN(CCN)Cc1ccccc1Sc1ccccc1Cl
- Activity (KOPN-8): Dose-dependent effect
- Activity (RS4-11): Dose-dependent effect
- Activity (REH): Dose-dependent effect
- Activity [10]: Non-Toxic
- Activity (MV4-11 [12]): Dose-dependent effect
- Activity (MV4-11 [13]): Dose-dependent effect
- Activity (MV4-11 [14]): Dose-dependent effect
